From ChEMBL document CHEMBL4138318, “Discovery of 5-Cyano-6-phenylpyrimidin Derivatives Containing an Acylurea Moiety as Orally Bioavailable Reversal Agents against P-Glycoprotein-Mediated Mutidrug Resistance” (J Med Chem, 2018)
Active and inactive are the calls of the source. The calls are words filed in the database; no cut-off is given here.

How the values were obtained:
SW620/AD300 [1] = assay: Antitumor activity against ABCB1 overexpressing human SW620/AD300 cells xenografted in BALB/c nude mouse assessed as reduction in tumor volume at 20 mg/kg/day, po cotreated with 5 mg/kg, ip paclitaxel measured after 21 days; type: functional, organism-based
Method in brief: (§1)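 Female BALB/c nude mice (18-20 g, 5-6 weeks) bearing SW620/AD300 xenografts; grouping once tumours reached 100 mm3: saline vehicle […] ip, paclitaxel 5 mg/kg every 3 days ip, test agent 20 mg/kg/day orally, or the combination. Body weight and tumour volume recorded every 2 days over 21 days; tumours excised and weighed at end.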

[2] = target: T1, ATP-dependent translocase ABCB1 (Homo sapiens, UniProt P08183); assay: Inhibition of ABCB1 in human SW620/AD300 cells assessed as intracellular accumulation of paclitaxel up to 4 uM treated at 2 hrs post paclitaxel treatment for 30 mins in paclitaxel free medium by HPLC analysis; type: cell-based; settings: 0.5 h
Method in brief: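 Equal numbers of SW620/AD300 cells loaded with 6 µg/mL paclitaxel 2 h, then held in paclitaxel-free medium with or without compound 30 min at 37℃; cells harvested, disrupted by ultrasound, extracted with ethyl acetate and paclitaxel quantified by HPLC.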

[3] = target: Multidrug resistance-associated protein 1 (Homo sapiens, UniProt P33527); assay: Binding affinity at ABCC1 in human SW620/AD300 cells assessed as thermal stabilization preincubated for 30 mins followed by incubation 40 to 61 degC for 3 mins by CETSA; type: cell-based; settings: 0.05 h
Method in brief: (§2)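 SW620/AD300 cells lysed by three liquid-nitrogen freeze-thaw cycles; ultracentrifuged supernatant split into compound-treated and solvent-control portions, incubated 30 min at 37℃, aliquoted and heated 3 min at 40, 43, 46, 49, 52, 55, 58 or 61℃; remaining ABCB1 or ABCC1 detected by western blotting.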

[4] = target: T1, ATP-dependent translocase ABCB1; assay: Inhibition of ABCB1 in human SW620/AD300 cells assessed as decrease in rhodamine 123 efflux preincubated for 4 hrs followed by 30 mins incubation in Rho-123 containing medium and subsequent incubation in Rho-123 free medium up to 120 mins by flow cytometry; type: cell-based
Method in brief: (§3)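 Cells loaded with rhodamine 123 as in the accumulation assay (4 h compound pre-exposure, 1 µg/mL dye 30 min, 37℃), then kept in dye-free medium with or without reversal agent for 30, 60, 90 or 120 min at 37℃; intracellular fluorescence read by flow cytometry at 488/530 nm. Three independent experiments.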

[5] = target: T1, ATP-dependent translocase ABCB1; assay: Inhibition of ABCB1 in human KB-C2 cells assessed as potentiation of vincristine-induced cytotoxicity by measuring fold reduction in vincristine IC50 at 1 uM preincubated for 4 hrs followed by vincristine addition measured after 72 hrs by MTT assay; type: cell-based
[6] = target: T1, ATP-dependent translocase ABCB1; assay: Stimulation of human ABCB1 ATPase activity expressed in high-five insect cell membrane vesicles by colorimetric analysis
Method in brief: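 Vanadate-sensitive ABCB1 ATPase activity in High Five insect cell membrane vesicles, measured with a commercial ATPase kit under a modified protocol; compound tested across 0-40 µM; maximal fold stimulation and concentration giving 50% stimulation derived.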

[7] = target: T1, ATP-dependent translocase ABCB1; assay: Inhibition of ABCB1 in human SW620/AD300 cells assessed as potentiation of paclitaxel-induced cytotoxicity by measuring fold reduction in paclitaxel IC50 at 2 uM after 72 hrs by MTT assay relative to paclitaxel alone; type: cell-based
Method in brief: (§4)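 SW620/AD300 cells (~5×10^3/well) treated with graded paclitaxel with or without modulator (2 µM, or 0.5-2 µM in dose series; 0.1% DMSO solvent control) for 72 h; MTT (5 mg/mL stock) added 4 h, absorbance 490 nm. IC50 as mean ± SD of three independent runs; reversal fold = paclitaxel IC50 without/with modulator.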

[8] = target: T1, ATP-dependent translocase ABCB1; assay: Inhibition of ABCB1 in human SW620/AD300 cells assessed as potentiation of paclitaxel-induced cytotoxicity after 72 hrs by MTT assay; type: cell-based; method in brief: as §4
[9] = target: T1, ATP-dependent translocase ABCB1; assay: Binding affinity to ABCB1 in human SW620/AD300 cells assessed as thermal stabilization preincubated for 30 mins followed by incubation at 40 to 61 degC for 3 mins by CETSA; type: cell-based; settings: 0.05 h; method in brief: as §2
[10] = target: T1, ATP-dependent translocase ABCB1; assay: Inhibition of ABCB1 (unknown origin) expressed in HEK293 cells assessed as potentiation of vincristine-induced cytotoxicity by measuring fold reduction in vincristine IC50 at 1 uM preincubated for 4 hrs followed by vincristine addition measured after 72 hrs by MTT assay; type: cell-based
[11] = target: T1, ATP-dependent translocase ABCB1; assay: Inhibition of ABCB1 in human SW620/AD300 cells assessed as accumulation of rhodamine 123 preincubated for 4 hrs followed by rhodamine 123 addition measured after 30 mins by flow cytometry; type: cell-based; settings: 0.5 h
SW-620 [12] = assay: Inhibition of rhodamine 123 efflux in human SW620 cells up to 4 uM preincubated for 4 hrs followed by 30 mins incubation in Rho-123 containing medium and subsequent incubation in Rho-123 free medium up to 120 mins by flow cytometry; type: functional, cell-based; method in brief: as §3
[13] = target: T1, ATP-dependent translocase ABCB1; assay: Inhibition of ABCB1 in human SW620/AD300 cells assessed as intracellular accumulation of [3H]-paclitaxel up to 4 uM preincubated for 4 hrs followed by [3H]-paclitaxel addition measured after 2 hrs by liquid scintillation counting method; type: cell-based
Method in brief: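 Cells pre-exposed with or without compound at various concentrations 4 h at 37°C, then 0.1 µM [3H]-paclitaxel added for 2 h in continued presence of treatment; washed three times in cold PBS, lysed, radioactivity counted by liquid scintillation. Mean ± SD of three independent assays.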

[14] = target: T1, ATP-dependent translocase ABCB1; assay: Inhibition of ABCB1 in human SW620/AD300 cells assessed as potentiation of paclitaxel-induced cytotoxicity by measuring fold reduction in paclitaxel IC50 at 1 uM after 72 hrs by MTT assay; type: cell-based; method in brief: as §4
SW-620 [15] = assay: Increase in rhodamine 123 accumulation in human SW620 cells up to 4 uM preincubated for 4 hrs followed by rhodamine 123 addition measured after 30 mins by flow cytometry; type: functional, cell-based
Mus musculus = assay: Toxicity in nude BALB/c mouse xenografted with ABCB1 overexpressing human SW620/AD300 cells assessed as change in body weight at 20 mg/kg/day, po cotreated with 5 mg/kg, ip paclitaxel measured after 21 days; type: organism-based; settings: in vivo, 504 h; method in brief: as §1
[16] = target: T1, ATP-dependent translocase ABCB1; assay: Inhibition of ABCB1 in human SW620/AD300 cells assessed as reduction in [3H]-paclitaxel efflux preincubated for 4 hrs followed by [3H]-paclitaxel addition for 2 hrs measured after 120 mins by liquid scintillation counting method; type: cell-based
Method in brief: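 After 2 h loading with 0.1 µM [3H]-paclitaxel (following 4 h compound pre-exposure), SW620 or SW620/AD300 cells moved to label-free medium for a 2 h efflux phase; samples taken at 0, 30, 60 and 120 min and radioactivity counted by liquid scintillation. Three independent assays, mean ± SD.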

SW620/AD300 [17] = assay: Effect on subcellular localization of ABCB1 in human SW620/AD300 cells at 2 uM after 48 hrs by Hoechst 33258 staining-based immunofluorescence assay; type: functional, cell-based
Method in brief: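 About 1×10^4 cells on coverslips incubated with compound 48 h, fixed in 4% paraformaldehyde ≥20 min, blocked 2 h in PBS with 5% BSA, anti-ABCB1 primary overnight at 4℃, Alexa Fluor 488 anti-goat secondary 2 h, nuclei stained with Hoechst 33258 20 min; imaged by laser scanning confocal microscopy.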

T1 sequence (P08183 whole entry): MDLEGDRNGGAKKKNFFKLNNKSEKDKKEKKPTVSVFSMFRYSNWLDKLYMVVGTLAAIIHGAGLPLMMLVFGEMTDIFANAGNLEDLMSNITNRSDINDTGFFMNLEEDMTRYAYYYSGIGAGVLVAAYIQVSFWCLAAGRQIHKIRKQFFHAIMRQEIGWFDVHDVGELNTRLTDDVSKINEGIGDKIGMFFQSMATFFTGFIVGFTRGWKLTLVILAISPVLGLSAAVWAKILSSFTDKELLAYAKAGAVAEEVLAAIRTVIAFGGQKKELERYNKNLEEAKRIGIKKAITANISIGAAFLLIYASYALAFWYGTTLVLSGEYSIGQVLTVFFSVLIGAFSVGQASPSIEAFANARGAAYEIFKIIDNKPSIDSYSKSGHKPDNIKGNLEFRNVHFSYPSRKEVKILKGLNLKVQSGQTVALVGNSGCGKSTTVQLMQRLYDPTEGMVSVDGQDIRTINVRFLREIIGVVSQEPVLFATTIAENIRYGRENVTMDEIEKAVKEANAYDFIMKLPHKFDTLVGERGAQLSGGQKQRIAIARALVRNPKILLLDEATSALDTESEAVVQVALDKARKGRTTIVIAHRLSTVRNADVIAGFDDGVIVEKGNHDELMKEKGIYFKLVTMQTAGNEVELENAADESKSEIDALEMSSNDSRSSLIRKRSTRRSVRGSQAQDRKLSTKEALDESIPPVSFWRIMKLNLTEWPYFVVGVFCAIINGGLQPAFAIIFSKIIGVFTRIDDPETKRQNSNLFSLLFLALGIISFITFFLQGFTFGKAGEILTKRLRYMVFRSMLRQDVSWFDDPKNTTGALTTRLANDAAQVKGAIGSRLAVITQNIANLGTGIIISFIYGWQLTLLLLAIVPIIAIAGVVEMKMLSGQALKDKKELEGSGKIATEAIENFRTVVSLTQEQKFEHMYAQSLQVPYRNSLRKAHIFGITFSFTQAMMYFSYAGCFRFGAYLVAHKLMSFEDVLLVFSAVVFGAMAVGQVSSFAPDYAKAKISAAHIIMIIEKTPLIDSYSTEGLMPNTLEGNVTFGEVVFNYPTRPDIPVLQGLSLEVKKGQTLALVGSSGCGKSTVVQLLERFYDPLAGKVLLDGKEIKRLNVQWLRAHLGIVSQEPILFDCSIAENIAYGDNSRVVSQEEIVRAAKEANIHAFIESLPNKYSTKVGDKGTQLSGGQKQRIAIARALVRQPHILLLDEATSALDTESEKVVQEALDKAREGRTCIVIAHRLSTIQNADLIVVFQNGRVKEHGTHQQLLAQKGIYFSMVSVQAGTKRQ
Sequence of Multidrug resistance-associated protein 1 (P33527 whole entry): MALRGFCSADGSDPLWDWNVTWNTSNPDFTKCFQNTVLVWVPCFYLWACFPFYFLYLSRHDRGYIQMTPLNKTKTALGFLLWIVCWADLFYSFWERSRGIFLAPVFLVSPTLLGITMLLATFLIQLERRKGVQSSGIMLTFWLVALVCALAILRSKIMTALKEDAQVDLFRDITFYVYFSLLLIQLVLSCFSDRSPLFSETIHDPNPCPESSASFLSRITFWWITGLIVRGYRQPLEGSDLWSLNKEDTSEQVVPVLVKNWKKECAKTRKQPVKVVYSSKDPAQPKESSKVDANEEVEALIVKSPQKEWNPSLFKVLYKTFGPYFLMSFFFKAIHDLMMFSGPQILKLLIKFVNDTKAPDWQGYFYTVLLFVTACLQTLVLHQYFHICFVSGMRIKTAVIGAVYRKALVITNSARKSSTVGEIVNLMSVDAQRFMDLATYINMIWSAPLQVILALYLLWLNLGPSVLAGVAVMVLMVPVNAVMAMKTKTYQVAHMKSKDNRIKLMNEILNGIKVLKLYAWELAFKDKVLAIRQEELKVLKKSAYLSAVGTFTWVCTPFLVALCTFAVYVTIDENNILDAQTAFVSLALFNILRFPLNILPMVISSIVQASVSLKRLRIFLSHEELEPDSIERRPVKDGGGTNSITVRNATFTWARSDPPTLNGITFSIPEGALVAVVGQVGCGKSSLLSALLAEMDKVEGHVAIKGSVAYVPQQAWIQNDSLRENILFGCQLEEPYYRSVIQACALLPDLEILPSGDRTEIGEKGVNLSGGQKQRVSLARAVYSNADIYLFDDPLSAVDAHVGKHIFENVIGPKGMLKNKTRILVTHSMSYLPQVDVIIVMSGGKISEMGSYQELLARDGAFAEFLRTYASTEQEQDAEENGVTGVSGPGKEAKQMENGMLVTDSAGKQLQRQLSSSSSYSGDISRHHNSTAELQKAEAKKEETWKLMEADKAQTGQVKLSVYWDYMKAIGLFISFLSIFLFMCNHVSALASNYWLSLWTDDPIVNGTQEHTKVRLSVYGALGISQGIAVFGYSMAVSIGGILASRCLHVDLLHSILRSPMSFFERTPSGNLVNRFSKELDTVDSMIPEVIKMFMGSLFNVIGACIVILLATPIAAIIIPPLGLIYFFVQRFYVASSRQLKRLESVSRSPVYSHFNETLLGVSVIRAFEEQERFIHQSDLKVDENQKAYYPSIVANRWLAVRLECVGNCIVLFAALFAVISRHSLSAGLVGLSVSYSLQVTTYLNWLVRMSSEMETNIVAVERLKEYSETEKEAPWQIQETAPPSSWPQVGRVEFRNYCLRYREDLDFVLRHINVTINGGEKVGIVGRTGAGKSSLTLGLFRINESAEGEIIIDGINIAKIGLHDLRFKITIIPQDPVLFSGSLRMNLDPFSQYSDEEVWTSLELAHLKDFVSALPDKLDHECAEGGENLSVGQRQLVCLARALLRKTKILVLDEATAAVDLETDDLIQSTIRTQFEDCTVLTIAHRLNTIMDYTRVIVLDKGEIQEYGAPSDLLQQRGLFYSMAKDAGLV

COc1cc(-c2nc(SCC(=O)NC(=O)Nc3ccccn3)nc(Nc3cccc(Cl)c3)c2C#N)cc(OC)c1OC
Activity (SW620/AD300 [1]): Active | inhibition (INH) [2]: Active | Activity [3]: Not Active | inhibition (INH) [4]: Dose-dependent effect | fold change (FC) [5]: 3.85 | fold change (FC) [6]: 4.56 | fold change (FC) [7]: 837.2 | inhibition (INH) [8]: Dose-dependent effect | Activity [9]: Active | fold change (FC) [10]: 9.75 | inhibition (INH) [11]: Dose-dependent effect | inhibition (SW-620 [12]): inactive | inhibition (INH) [13]: Active | fold change (FC) [14]: 135.03 | Activity (SW-620 [15]): inactive | Activity (Mus musculus): Non-Toxic | inhibition (INH) [16]: Dose-dependent effect | Activity (SW620/AD300 [17]): inactive
